Assay results pooled from the literature.
Lines come from different studies, so protocols differ.
Cell line: A549
Read-out: cell growth or viability

| SMILES | test | conditions | endpoint | result |
| --- | --- | --- | --- | --- |
| O=C1OC2(c3cc(Cl)c(O)cc3Oc3cc(O)c(Cl)cc32)c2ccccc21 | CCK-8 | 48 h | CC50 | > 200 µM |
| O=C(O)CCCC/C=C\CCCc1ccccc1 | MTS | – | IC50 | 61 µM |
| CN(Cc1cnc2nc(N)nc(N)c2n1)c1ccc(C(=O)N2CCCCC2)cc1 | ATP luminescence | – | GI50 | 34.9 µM |
| O=C1OC2(c3cc(I)c(O)c(I)c3Oc3c2cc(I)c(O)c3I)c2c(Cl)c(Cl)c(Cl)c(Cl)c21 | CCK-8 | 48 h | CC50 | > 200 µM |
| C=C(C)[C@H](CC=C(C)C)Cc1c(O)cc(O)c2c1O[C@H](c1ccc(O)cc1O)CC2=O | MTT | 48 h | IC50 | 18.1 µM |
| CC(=O)O[C@H]1C(=O)[C@@]2(C)[C@H]([C@H](OC(=O)c3ccccc3)[C@]3(O)C[C@H](OC(=O)[C@H](O)[C@@H](NC(=O)c4ccccc4)c4ccccc4)C(C)=C1C3(C)C)[C@]1(OC(C)=O)CO[C@@H]1C[C@@H]2O | MTT | 48 h | IC50 | 0.45 µM |
| O=C1OC2(c3ccccc31)c1ccc(O)c(I)c1Oc1c2ccc(O)c1I | CCK-8 | 48 h | CC50 | > 200 µM |
| Nc1nc(N)c2nc(CNc3ccc(C(=O)NCCc4ccccc4)cc3)cnc2n1 | ATP luminescence | – | GI50 | 38.8 µM |
| COc1cccc2c1C(=O)c1c(O)c3c(c(O)c1C2=O)C[C@@](O)(C(=O)CO)C[C@@H]3O[C@H]1C[C@H](N)[C@H](O)[C@H](C)O1 | MTT | 48 h | IC50 | 1.4 µM |
| C=C(C)C(O)Cc1c(O)c(CC=C(C)C)c2occ(-c3ccc(O)cc3)c(=O)c2c1O (stereo not drawn) | MTT | 100 µg/mL | viability | 91.6% |
| O=C(O)c1ccc2c(c1)C(=O)OC21c2ccc(O)cc2Oc2cc(O)ccc21 | CCK-8 | 48 h | CC50 | > 200 µM |
| Nc1nc(N)c2nc(CNc3ccc(C(=O)c4ccccc4)cc3)cnc2n1 | ATP luminescence | – | GI50 | 13.7 µM |
| O=C1OC2(c3ccc(O)cc3Oc3cc(O)ccc32)c2ccc(NC(=S)NCCS)cc21 | CCK-8 | 48 h | CC50 | > 200 µM |
| C=C(C)[C@H](CC=C(C)C)Cc1c(O)cc(OC)c(C(=O)/C=C/c2ccc(O)cc2O)c1O | MTT | – | IC50 | 57.1 µM |
| CCCCCCCCCCCCCCCC(=O)O | MTS | 24 h | IC50 | 145 µM |
